A short description of assay [1]: In vitro inhibition of cytopathic effect was determined against HIV-1 RF in CEM-SS cells using MTS cytoprotection assay. The assay is classed as functional, cell-based. Put shortly:
(§1)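 CEM-SS cells from exponential culture, 5 × 10^3 per well, mixed with pretitered HIV-1 RF and serially diluted compound. Incubated 6 days at 37 °C, 5% CO2. MTS added, colour developed overnight at 37 °C, read at 490 nm, expressed as percent of uninfected drug-free control. EC50 is 50% protection from cytopathic effect; CC50 is 50% death of uninfected cells. Triplicates on each of two sister plates, plate values averaged.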
A general note: Damage to the host cells serves as the signal in cytopathic effect assays.

Another assay has as its system CEM-SS. Briefly: 50% cell death in uninfected CEM-SS cells was determined using MTS cytoprotection assay. In kind it is functional. Conditions: Homo sapiens. Put shortly:
as §1

Assay [2] relates to MT4. In words: 50% cell death in uninfected MT-4 cells was determined using MTS cytoprotection assay. The assay is classed as functional. The conditions noted are these: Homo sapiens, in the assay text read “MTT cytoprotection assay” for “MTS cytoprotection assay”. Put shortly:
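MT-4 cells at 6 × 10^5 cells/mL, infected with HIV-1 IIIB or HIV-2 ROD at 100–300 CCID50, or mock-infected. Serial 5-fold compound dilutions, triplicate wells. After 5 days, viability read by MTT reduction at 540 and 690 nm, median OD of three wells. CC50 is 50% drop in OD540 of mock-infected cells; EC50 is 50% protection from viral cytopathic effect.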
In general terms: Tetrazolium dyes change colour on reduction, which living cells bring about.

Assay [3] has as its system MT4. In words: In vitro inhibition of cytopathic effect was determined against HIV-1 IIIB in MT-4 cells using MTT cytoprotection assay. The conditions noted are these: Homo sapiens.
Assay in assay [4]: as above
The conditions noted are these: MT4.

Where only a bound is given, the exact number is not on record here.

The term EC50 denotes the concentration giving half of the maximal effect. As usually defined, the CC50 is the concentration giving 50% cytotoxicity. High values mean better tolerance by the cells, low ones harm at low concentration. As for `CC(C)CCCC(C)[C@H]1CC[C@H]2[C@@H]3CCC4C[C@@H](CCC=C(c5cc(Cl)c(O)c(C(=O)NCC(=O)O)c5)c5cc(Cl)c(O)c(C(=O)NCC(=O)O)c5)CC[C@]4(C)[C@H]3CC[C@]12C` (some centres undefined), the EC50 in assay [1] is 3.4 µM; in the assay with MT4 [3], 57.6 µM. Besides, the CC50 was over 200 µM in the assay on CEM-SS and over 125 µM with MT4 [2].
`CC(C)CCCC(C)[C@H]1CC[C@H]2[C@@H]3CCC4C[C@@H](CCC=C(c5cc(Cl)c(O)c(C(=O)NCC(=O)OC(C)(C)C)c5)c5cc(Cl)c(O)c(C(=O)NCC(=O)OC(C)(C)C)c5)CC[C@]4(C)[C@H]3CC[C@]12C` (some centres undefined): the CC50 in the assay on CEM-SS and in the assay on MT4 [2] was over 125 µM in each case. Also, the EC50 in assay [4] was over 125 µM.
Regarding `CC(C)CCCC(C)[C@H]1CC[C@H]2[C@@H]3CCC4C[C@@H](CCC=C(c5cc(Cl)c(O)c(C(=O)NCCC(=O)O)c5)c5cc(Cl)c(O)c(C(=O)NCCC(=O)O)c5)CC[C@]4(C)[C@H]3CC[C@]12C` (some centres undefined), the CC50 is over 200 µM in the assay with CEM-SS and over 125 µM in the assay with MT4 [2]. Further, the EC50 in assay [4] came to 73.8 µM.
The matching figures for `CC(C)CCCC(C)[C@H]1CC[C@H]2[C@@H]3CCC4C[C@@H](CCCC(c5cc(Cl)c(O)c(C(=O)NCC(=O)O)c5)c5cc(Cl)c(O)c(C(=O)NCC(=O)O)c5)CC[C@]4(C)[C@H]3CC[C@]12C` (some centres undefined): over 200 µM, over 125 µM and 39.4 µM.
As to `CC(C)CCCC(C)[C@H]1CC[C@H]2[C@@H]3CCC4C[C@@H](CCC=C(c5cc(Cl)c(O)c(C(=O)N[C@@H](CC(C)C)C(=O)O)c5)c5cc(Cl)c(O)c(C(=O)N[C@@H](CC(C)C)C(=O)O)c5)CC[C@]4(C)[C@H]3CC[C@]12C` (some centres undefined), the EC50 turned out to be 40 µM in assay [1] and 63.4 µM in assay [4]. Further, the 50% cytotoxic concentration (CC50) in the assay with CEM-SS was over 200 µM; with MT4 [2], over 125 µM.
Consider `COc1c(Cl)cc(Cc2cc(C(=CCC[C@H]3CC[C@@]4(C)C(CC[C@H]5[C@@H]6CC[C@H](C(C)CCCC(C)C)[C@@]6(C)CC[C@@H]54)C3)c3cc(Cc4cc(Cl)c(OC)c(C(=O)O)c4)c(OC)c(C(=O)O)c3)cc(C(=O)O)c2OC)cc1C(=O)O` (some centres undefined), for which the values for the EC50 in assay [1] and in assay [4] were 2.9 µM and 12.5 µM, respectively. Also, the 50% cytotoxic concentration (CC50) in the assay with CEM-SS is 50 µM; in the assay on MT4 [2], 41 µM.
`CC(C)CCCC(C)[C@H]1CC[C@H]2[C@@H]3CCC4C[C@@H](CCC=C(c5cc(Cl)c(O)c(C(=O)N[C@@H](CC(=O)O)C(=O)O)c5)c5cc(Cl)c(O)c(C(=O)N[C@@H](CC(=O)O)C(=O)O)c5)CC[C@]4(C)[C@H]3CC[C@]12C` (some centres undefined): the CC50 in the assay with CEM-SS is 90 µM; in the assay with MT4 [2], over 125 µM.
Take `CC(C)CCCC(C)[C@H]1CC[C@H]2[C@@H]3CCC4C[C@@H](CCC=C(c5cc(Cl)c(OCc6ccc(CC(=O)O)cc6)c(C(=O)O)c5)c5cc(Cl)c(OCc6ccc(CC(=O)O)cc6)c(C(=O)O)c5)CC[C@]4(C)[C@H]3CC[C@]12C` (some centres undefined): the figures for the EC50 in assay [1] and in assay [4] were 1.8 µM and 4.1 µM, respectively.
With `CC(C)CCCC(C)[C@H]1CC[C@H]2[C@@H]3CCC4C[C@@H](CCC=C(c5cc(Cl)c(O)c(C(=O)N[C@@H](Cc6ccccc6)C(=O)O)c5)c5cc(Cl)c(O)c(C(=O)N[C@@H](Cc6ccccc6)C(=O)O)c5)CC[C@]4(C)[C@H]3CC[C@]12C` (some centres undefined), the EC50 was over 200 µM in assay [1] and over 62 µM in assay [4]. The CC50 was over 200 µM in the assay with CEM-SS and 62 µM in the assay with MT4 [2].
For the molecule `CC(C)CCCC(C)[C@H]1CC[C@H]2[C@@H]3CCC4C[C@@H](CCC=C(c5cc(Cl)c(OCc6ccc(-c7cccc(C(=O)O)c7)cc6)c(C(=O)O)c5)c5cc(Cl)c(OCc6ccc(-c7cccc(C(=O)O)c7)cc6)c(C(=O)O)c5)CC[C@]4(C)[C@H]3CC[C@]12C` (some centres undefined), the EC50 came to 6.1 µM in assay [1] and 12 µM in assay [4]. The same molecule had a CC50 in the assay with MT4 [2] of 79 µM.
On to `CC(C)CCCC(C)[C@H]1CC[C@H]2[C@@H]3CCC4C[C@@H](CCC=C(c5cc(Cl)c(O)c(C(=O)O)c5)c5cc(Cl)c(O)c(C(=O)O)c5)CC[C@]4(C)[C@H]3CC[C@]12C` (some centres undefined), for which the EC50 in assay [1] was found to be 5.1 µM; in assay [4], 3 µM. This molecule also came in with a CC50 in the assay on MT4 [2] of over 125 µM.
As to `COc1ccc(C(=O)Nc2cc(C(=CCC[C@H]3CC[C@@]4(C)C(CC[C@H]5[C@@H]6CC[C@H](C(C)CCCC(C)C)[C@@]6(C)CC[C@@H]54)C3)c3cc(NC(=O)c4ccc(OC)c(C(=O)O)c4)c(OC)c(C(=O)O)c3)cc(C(=O)O)c2OC)cc1C(=O)O` (some centres undefined), the EC50 in assay [1] turned out to be 28.6 µM; in assay [4], 8.4 µM. Further, the CC50 in the assay on CEM-SS came out at 47 µM; in the assay on MT4 [2] it was 81 µM.
`CC(C)CCCC(C)[C@H]1CC[C@H]2[C@@H]3CCC4C[C@@H](CCC=C(c5cc(Cl)c(OCc6ccc(C(=O)O)cc6)c(C(=O)O)c5)c5cc(Cl)c(OCc6ccc(C(=O)O)cc6)c(C(=O)O)c5)CC[C@]4(C)[C@H]3CC[C@]12C` (some centres undefined): the EC50 in assay [1] was found to be 0.5 µM. In the assay with MT4 [2], this molecule came in with a CC50 of 89 µM.
For `CC(C)CCCC(C)[C@H]1CC[C@H]2[C@@H]3CCC4C[C@@H](CCCC(c5cc(Cl)c(O)c(C(=O)N[C@@H](CCC(=O)O)C(=O)O)c5)c5cc(Cl)c(O)c(C(=O)N[C@@H](CCC(=O)O)C(=O)O)c5)CC[C@]4(C)[C@H]3CC[C@]12C` (some centres undefined), the CC50 in the assay on CEM-SS was 34 µM; in the assay on MT4 [2], over 125 µM. In assay [4], the EC50 was found to be 10.3 µM.
`CC(C)CCCC(C)[C@H]1CC[C@H]2[C@@H]3CCC4C[C@@H](CCC=C(c5cc(Cl)c(OCc6cccc(C(=O)O)c6)c(C(=O)O)c5)c5cc(Cl)c(OCc6cccc(C(=O)O)c6)c(C(=O)O)c5)CC[C@]4(C)[C@H]3CC[C@]12C` (some centres undefined) yielded a CC50 with MT4 [2] of 76 µM.
Regarding `CC(C)CCCC(C)[C@H]1CC[C@H]2[C@@H]3CCC4C[C@@H](CCC=C(c5cc(Cl)c(O)c(C(=O)N[C@@H](CCC(=O)O)C(=O)O)c5)c5cc(Cl)c(O)c(C(=O)N[C@@H](CCC(=O)O)C(=O)O)c5)CC[C@]4(C)[C@H]3CC[C@]12C` (some centres undefined), the CC50 in the assay with CEM-SS is 82 µM; with MT4 [2], over 125 µM. Moreover, the EC50 in assay [4] came out at 8.9 µM.
Take `CC(C)CCCC(C)[C@H]1CC[C@H]2[C@@H]3CCC4C[C@@H](CCC=C(c5cc(Cl)c(OCc6ccccc6C(=O)O)c(C(=O)O)c5)c5cc(Cl)c(OCc6ccccc6C(=O)O)c(C(=O)O)c5)CC[C@]4(C)[C@H]3CC[C@]12C` (some centres undefined): the EC50 in assay [1] is 39.8 µM; in assay [4], over 37 µM.
As for `CC(C)CCCC(C)[C@H]1CC[C@H]2[C@@H]3CCC4C[C@@H](CCCC(c5cc(Cl)c(OCc6ccc(C(=O)O)cc6)c(C(=O)O)c5)c5cc(Cl)c(OCc6ccc(C(=O)O)cc6)c(C(=O)O)c5)CC[C@]4(C)[C@H]3CC[C@]12C` (some centres undefined), the EC50 amounted to 4.8 µM in assay [1] and 5.1 µM in assay [4]. Also, the values for the CC50 in the assay on CEM-SS and in the assay with MT4 [2] were over 200 µM and over 125 µM, respectively.
Consider `CC(C)CCCC(C)[C@H]1CC[C@H]2[C@@H]3CCC4C[C@@H](CCC=C(c5cc(Cl)c(OCc6ccc(-c7ccc(C(=O)O)cc7)cc6)c(C(=O)O)c5)c5cc(Cl)c(OCc6ccc(-c7ccc(C(=O)O)cc7)cc6)c(C(=O)O)c5)CC[C@]4(C)[C@H]3CC[C@]12C` (some centres undefined), for which the EC50 in assay [1] and in assay [4] was over 100 µM in each case. Moreover, the midpoint of cytotoxicity in the assay with MT4 [2], the CC50, lay at 100 µM.
For the molecule `CC(C)CCCC(C)[C@H]1CC[C@H]2[C@@H]3CCC4C[C@@H](CCC=C(c5cc(Cl)c(OCc6ccc(-c7ccccc7C(=O)O)cc6)c(C(=O)O)c5)c5cc(Cl)c(OCc6ccc(-c7ccccc7C(=O)O)cc6)c(C(=O)O)c5)CC[C@]4(C)[C@H]3CC[C@]12C` (some centres undefined), the EC50 stood at 5.2 µM in assay [1] and 10.1 µM in assay [4].

Source of the values: ChEMBL document CHEMBL1134356, “Correlation of anti-HIV activity with anion spacing in a series of cosalane analogues with extended polycarboxylate pharmacophores” (J Med Chem, 2001).
